Only some compounds are listed: those with a hit (about 1.9% of all), similar ones and a draw of the others.
CR mimetic SO: yeast age-related superoxide inhibition as caloric restriction mimetic; S. cerevisiae aged cells, superoxide DHE fluorescence; active compounds read low; actives 0.18% (n = 330,000); superoxide response (% of plate mean), % at 10 µM;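 active = superoxide response under a set limit, about three screen SD below normal, cut at about 65% in these data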;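 note: yeast aged for seven days with compound at 30 °C before DHE staining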
Rce1 inh: blocks yeast Ras-converting enzyme; Q03530; yeast membranes, quenched prenylated peptide cleavage fluorescence; calls only; actives 0.27% (n = 290,000);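 active = fall in fluorescence gain of 50% or more versus controls, with final raw signal at or below 3038400; inconclusive = same 50% fall but final raw signal above 3038400; inactive = fall in fluorescence gain under 50%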
T cell HTS: T cell immune modulators affecting CD8 T cell-vesicle binding | 2C CD8+ T cell-vesicle binding, flow cytometry; active compounds read low | actives 0.068% (n = 330,000) | response (vesicle binding), % at 7 µM;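 active = response, share of CD8 T cells binding vesicles, and their 90th percentile fluorescence all below set limits, cut at about 80% in these data, passing the limit was not always enough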;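 note: values below 100% mean blocked vesicle binding to the CD8+ T cells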
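Benchmarks: naked versus QL9-loaded vesicles / Assay system: purified 2C TCR transgenic mouse naive CD8+ T cells / Technique: high-throughput flow cytometry with anti-B7-1 and anti-CD8 staining / Timing: Cell–vesicle co-incubation 1.5 h at 37 °C, staining 20 min on ice / Read-out: percent CD8+ FL2 mean versus row control / Probe or stimulus: QL9-loaded Drosophila micro-vesicles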
V-ATPase pHluor: yeast V-ATPase proton transport regulation by pHLuorin. S. cerevisiae, pHLuorin cytosolic pH fluorescence. response, % at 10 µM. actives 0.37% (n = 350,000); in the data active = response mostly above about 7.3%, no sharp cut-off; inactive = mostly below about 5.4%; note: actives read high
proKLK7 act: activators of human kallikrein-7 zymogen; P49862; purified proKLK7, EDANS-DABCYL substrate fluorescence; 100% is mature enzyme control, 0% vehicle; activation, % at 7 µM; actives 0.9% (n = 370,000); AID 652039;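 active = activation above the mean of all tested compounds plus 3 SD, computed per campaign excluding outliers beyond control limits, cut at about 13% in these data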
Target sequence (P49862 whole entry, looked up): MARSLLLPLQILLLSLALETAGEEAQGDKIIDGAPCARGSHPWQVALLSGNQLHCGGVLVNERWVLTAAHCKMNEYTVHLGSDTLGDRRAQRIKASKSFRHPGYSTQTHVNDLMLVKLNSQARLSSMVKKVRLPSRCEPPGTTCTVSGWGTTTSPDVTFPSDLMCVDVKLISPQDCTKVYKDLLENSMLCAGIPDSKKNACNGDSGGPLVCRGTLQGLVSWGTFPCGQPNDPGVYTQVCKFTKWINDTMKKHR
beta cell repl: MIN6 beta-cell proliferation induction | proliferation, % at 10 µM | MIN6 cells proliferation, ATPlite luminescence, 48 h; cells starved in 0.2% serum; 100% = growth in 10% serum | actives 0.29% (n = 330,000);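 active = compounds whose signal lies at least 3.5 SD above the mean of all wells on their plate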
KLK7 act conf: confirmation of human kallikrein-7 zymogen activators; shares compounds with proKLK7 act; purified proKLK7, EDANS-DABCYL substrate fluorescence; scaled: vehicle 0, mature enzyme 100; activation, % at 7 µM; actives 68% (n = 3,200); AID 686949;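 active = activation, as change over the incubation, above the mean of all tested compounds plus 3 SD, cut at about 13% in these data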
EDANS interfere: optically interferes with EDANS-DABCYL signal, flagging KLK7 hits | activation, % at 7 µM | actives 80% (n = 3,200) | shares compounds with proKLK7 act | EDANS-DABCYL substrate fluorescence interference, no enzyme, 4 h; solvent 0%, active enzyme control 100%;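 active = activation above the all-compound mean plus 3 SD, ignoring values outside control-based bounds, cut at about 4.8% in these data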;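 note: value is the 4 h activation minus the activation read at time zero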
Hits are given with their value.

Screening CC(=O)N1c2ccccc2-c2nc3ccccc3n2C1C (stereo unspecified) returned CR mimetic SO inactive, Rce1 inh inactive, T cell HTS inactive, V-ATPase pHluor inactive, proKLK7 act inactive and beta cell repl inactive.
COc1ccc2oc3ccccc3c(=O)c2c1 was read as Rce1 inh inactive, V-ATPase pHluor inactive, proKLK7 act 25.3, beta cell repl inactive, KLK7 act conf 70.4 and EDANS interfere 62.5.
`CC(=O)Oc1ccc2ccc(=O)oc2c1` gave CR mimetic SO inactive, Rce1 inh inactive, T cell HTS inactive, V-ATPase pHluor inactive, proKLK7 act 357, beta cell repl inactive, KLK7 act conf 602 and EDANS interfere 609.
For Cc1ccc(C2NC(=O)c3ccccc3N2)c(C)c1 (stereo unspecified) the results were V-ATPase pHluor inactive, proKLK7 act 32.0, KLK7 act conf 28.7 and EDANS interfere 26.2.
For CCOC(=O)CCc1c(C)c2ccc(OCC)c(C)c2oc1=O the results were CR mimetic SO inactive, Rce1 inh inactive, T cell HTS inactive, proKLK7 act inactive and beta cell repl inactive.
For CCOC(=O)/C(C#N)=C/c1c(N2CCN(Cc3ccc4c(c3)OCO4)CC2)nc2c(C)cccn2c1=O the results were CR mimetic SO inactive, Rce1 inh inactive, T cell HTS inactive, V-ATPase pHluor inactive, proKLK7 act inactive and beta cell repl inactive.
For CCC1(C)Cc2ccccc2-c2nc(NCCO)n(-c3ccccc3)c(=O)c21 (stereo unspecified) the results were CR mimetic SO inactive, Rce1 inh inactive, T cell HTS inactive, V-ATPase pHluor inactive, proKLK7 act 26, beta cell repl inactive, KLK7 act conf inactive and EDANS interfere inactive.
For CC1(C(=O)NCc2ccccc2)CCC(=O)N1C1CC1 (stereo unspecified) the results were proKLK7 act inactive.
For Cc1ccc2nc3[nH]c(=O)[nH]c(=O)c3c(N)c2c1 the results were V-ATPase pHluor inactive and proKLK7 act inactive.
For CS(=O)(=O)NN1C(=O)c2ccccc2NC1c1cccc(O)c1 (stereo unspecified) the results were CR mimetic SO inactive, Rce1 inh inactive, T cell HTS inactive, V-ATPase pHluor inactive, proKLK7 act 62.9, beta cell repl inactive, KLK7 act conf 17.1 and EDANS interfere 18.7.
`CC(=O)Nc1cnc(-c2ccccc2C(F)(F)F)cn1` gave proKLK7 act inactive.
For Cc1cccn2c(=O)c(/C=C(\C#N)C(N)=O)c(N3CCN(Cc4ccc5c(c4)OCO5)CC3)nc12 the results were CR mimetic SO inactive, Rce1 inh inactive, T cell HTS inactive, V-ATPase pHluor inactive, proKLK7 act 15, beta cell repl inactive, KLK7 act conf inactive and EDANS interfere inactive.
Cc1cn([C@H]2C[C@H](O)[C@@H](/C=C/C(=O)NCc3cccc4ccccc34)O2)c(=O)[nH]c1=O was read as proKLK7 act inactive.
`COc1cc(C2Nc3ccccc3C(=O)N2NS(C)(=O)=O)c([N+](=O)[O-])cc1OC` (stereo unspecified) gave CR mimetic SO inactive, Rce1 inh inactive, T cell HTS inactive, V-ATPase pHluor inactive, proKLK7 act inactive and beta cell repl inactive.
c1ccc2c(c1)NC(c1ccncc1)n1c-2nc2ccccc21 (stereo unspecified) was read as CR mimetic SO inactive, Rce1 inh inactive, T cell HTS inactive, V-ATPase pHluor inactive, proKLK7 act 29, beta cell repl inactive, KLK7 act conf inactive and EDANS interfere inactive.
CN(C)Cc1c(O)c(Cl)cc2c3c(c(=O)oc12)CCCC3 was read as CR mimetic SO inactive, Rce1 inh inconclusive, T cell HTS inactive, V-ATPase pHluor inactive, proKLK7 act 47, beta cell repl inactive, KLK7 act conf 70 and EDANS interfere 72.

Bioassay records (PubChem BioAssay)
